Compound activity from PubChem.
In the library only some 1.5% were active in any assay of this set; here they are far more common.
APJ ag: activates the human apelin receptor APJ; P35414; CHO-K1 APJ PathHunter beta-arrestin, luminescence; 0% DMSO wells, 100% apelin; activation, % at 20 µM; actives 0.11% (n = 330,000);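 active = activation more than six SD over the plate average, tested at 20 µM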;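 note: 0% = DMSO alone and 100% = apelin-13 at 10 nM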
Target sequence (P35414 whole entry, looked up): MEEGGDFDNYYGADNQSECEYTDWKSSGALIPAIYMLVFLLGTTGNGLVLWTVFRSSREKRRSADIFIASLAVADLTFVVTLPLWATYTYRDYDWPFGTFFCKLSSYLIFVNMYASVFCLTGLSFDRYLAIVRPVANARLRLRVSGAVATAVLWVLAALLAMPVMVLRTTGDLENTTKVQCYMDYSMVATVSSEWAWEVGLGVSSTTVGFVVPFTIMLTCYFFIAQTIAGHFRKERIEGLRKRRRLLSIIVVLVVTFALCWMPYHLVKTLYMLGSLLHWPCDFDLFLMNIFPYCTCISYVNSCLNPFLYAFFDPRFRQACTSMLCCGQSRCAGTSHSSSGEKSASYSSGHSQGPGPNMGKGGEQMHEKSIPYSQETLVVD
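Assay system – PathHunter CHO-K1 APJ (AGTRL-1) beta-arrestin reporter cells · Compound – one dose, 20 µM compound, 1% DMSO · Timing – compound 90 min 25 °C, reagent 1 h · Measured by – luminescence from split beta-galactosidase complementation, Galacton Star/Emerald II substrate · Measure – beta-arrestin recruitment to APJ as agonist activity, luminescent signal · Benchmarks – DMSO vs Apelin-13 10 nM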
CCR6 antagonist: blocks CCL20-driven beta-arrestin recruitment at human CCR6. CHO-K1 CCR6 PathHunter beta-arrestin, luminescence, CCL20-stimulated. inhibition, % at 20 µM. actives 0.49% (n = 340,000). AID 493098;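 active = compounds whose inhibition of the agonist-driven luminescence signal at 20 µM reaches about 50%, limit read from the data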;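 note: cells stimulated with CCL20 at 14 nM final; plate controls were DMSO with CCL20 for no effect and DMSO without agonist for full effect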
Target sequence (P51684 whole entry, looked up): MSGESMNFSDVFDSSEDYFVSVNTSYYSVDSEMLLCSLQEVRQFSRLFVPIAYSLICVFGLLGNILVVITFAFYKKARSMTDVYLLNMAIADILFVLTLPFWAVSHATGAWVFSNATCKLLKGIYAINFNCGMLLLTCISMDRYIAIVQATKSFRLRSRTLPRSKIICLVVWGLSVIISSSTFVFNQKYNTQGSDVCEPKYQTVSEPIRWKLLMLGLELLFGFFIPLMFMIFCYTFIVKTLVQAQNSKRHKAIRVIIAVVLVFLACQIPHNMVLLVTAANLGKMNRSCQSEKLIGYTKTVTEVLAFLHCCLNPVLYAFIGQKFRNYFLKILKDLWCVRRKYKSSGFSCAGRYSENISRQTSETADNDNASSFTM
CXCR6 block: CXCR6 (human) receptor inhibition; inhibition, % at 20 µM; CHO-K1 PathHunter CXCR6 beta-arrestin, luminescence; O00574; AID 602244; actives 0.36% (n = 360,000); in the data active = inhibition above about 34%, passing the limit was not always enough;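 note: antagonist mode with CXCL16 agonist at 10 nM final; 0% = 10 nM CXCL16 with DMSO and 100% = unstimulated wells without agonist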
EBI2 antag: antagonists of human EBI2 receptor | P32249 | EBI2 beta-arrestin recruitment, luminescence, 7a,25-OHC stimulated | inhibition, % at 5 µM | actives 0.81% (n = 360,000); in the data active = inhibition above about 38%;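 note: enzyme fragment complementation signal reports receptor beta-arrestin coupling in cells; 0% = agonist plus DMSO wells and 100% = wells without agonist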
APJ antagonist: APJ receptor antagonism; inhibition, % at 20 µM; P35414; actives 0.32% (n = 330,000); CHO-K1 APJ beta-arrestin complementation, luminescence;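 active = inhibition above about 40% at 20 µM, limit read from the data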;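 note: cells challenged with 10 nM apelin-13 agonist together with compound; plate controls were apelin-13 plus DMSO wells for no effect and DMSO wells lacking apelin-13 for full effect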
EBI2 conf: confirmation of human EBI2 receptor antagonists; shares compounds with EBI2 antag; EBI2 beta-arrestin luminescence, 7a,25-OHC antagonism; inhibition, % at 5 µM; actives 29% (n = 2,400); AID 651997;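 active = inhibition of at least 50%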
EBI2 ag: counter-screen for EBI2 antagonists: EBI2 agonist activity | shares compounds with EBI2 antag | EBI2-expressing cells, agonist mode, luminescence, 60 min; 0% vehicle, 100% 7α,25-dihydroxycholesterol control | activation, % at 5 µM | 2,400 tested, under 10 active;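 active = activation of at least 50%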
bGal counter: beta-galactosidase inhibition counter-screen; shares compounds with EBI2 antag; purified beta-galactosidase, luminescent Galacton Star, 15 min; inhibition, % at 5 µM; actives 1% (n = 2,400); AID 652176;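 active = replicate-average signal at least 3 plate SD below neutral wells, shown as high inhibition, flagging enzyme-inhibiting false positives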;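 note: 0% = DMSO wells with enzyme and 100% = wells lacking enzyme; higher means stronger loss of beta-gal luminescence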
Numbers without * were called inactive; nt = no result given.

SMILES | APJ ag | CCR6 antagonist | CXCR6 block | EBI2 antag | APJ antagonist | EBI2 conf | EBI2 ag | bGal counter
CCOc1ccc2oc(C(=O)Nc3cc(C)ccn3)c(C)c2c1 | -2.4 | 18.1 | -0.6 | 42.6* | 5.6 | 10.4 | -0.7 | -9.6
CCOC(=O)Nc1ccc2c(CN3CCN(S(=O)(=O)c4ccc(C(C)C)cc4)CC3)cc(=O)oc2c1 | -0.6 | 8.4 | 2.8 | 54.8* | 6.7 | 10.1 | -0.5 | -12.3
CCOc1ccc(NC(=S)Nc2ccc(F)cc2)cc1 | -2.2 | -10.9 | -7.5 | 58.5* | 8.8 | 41.4 | 0.2 | 7.9
CCOC(=O)Cc1csc(NC(=O)/C=C/c2ccc(OC)cc2)n1 | -0.7 | 6.9 | -11.0 | 46.1* | -32.9 | 18.9 | 0.6 | 3.0
CCN(CC)CCCn1c2c(c(SCC(=O)Nc3ccc(F)c(F)c3)nc1=O)CCC2 | -6.2 | 5.8 | 3.3 | 7.5 | 6.4 | nt | nt | nt
O=C(Nc1ccc2c(c1)OCO2)N1CCN(S(=O)(=O)c2ccc(Cl)cc2)CC1 | -4.0 | -6.7 | -9.2 | 48.4* | -2.4 | 26.9 | -1.2 | -13.3
O=C(COc1ccc(Cl)cc1Cl)N1CCCN(C(=O)COc2ccc(Cl)cc2Cl)CC1 | -19.3 | -0.6 | -1.8 | 36.7 | 4.8 | nt | nt | nt
COc1ccc(S(=O)(=O)N2CCNCC2)cc1 | -3.2 | 4.5 | 3.6 | -7.9 | 2.4 | nt | nt | nt
Cc1cccc(Nc2nc(N3CCCC3)nc(N3CCCC3)n2)c1 | -4.4 | -7.0 | -8.1 | 41.5* | 11.9 | 7.0 | -1.4 | -8.9
Cc1nc(CS(=O)(=O)c2ccc(Cl)cc2)cc(Sc2ccccc2Cl)n1 | 0.2 | 0.4 | 6.0 | 70.6* | -17.6 | 47.5 | 0.1 | 3.3
CN(C(=O)c1ccc(=O)n(Cc2ccc(Cl)cc2)c1)c1ccccc1 | -0.4 | 4.3 | -2.4 | 56.0* | -13.2 | 36.4 | -1.2 | -14.1
CCOC(=O)NC(=O)/C(C#N)=N/Nc1ccc(F)cc1 | -6.1 | 6.2 | -1.2 | 77.6* | 18.2 | 11.0 | 0.7 | -14.2
Cc1ccc[n+](CC(=O)c2ccc(Br)cc2)c1C | -4.7 | 3.5 | -3.9 | 9.5 | -13.3 | nt | nt | nt
O=S(=O)(c1ccc(NC(=S)Nc2ccc(OC(F)F)cc2)cc1)N1CCOCC1 | -0.8 | 11.9 | 6.2 | 49.1* | -5.5 | 44.8 | 0.2 | -2.6
CCOc1ccc(NC(=O)N2CCC(c3ccc(C)cc3)C2)cc1 (stereo unspecified) | -1.9 | 10.7 | -4.0 | 80.7* | 32.2 | 55.3* | -0.4 | 2.6
COc1cc2nc(CN3CCN(S(=O)(=O)c4ccc(Br)cc4)CC3)[nH]c(=O)c2cc1OC | 1.2 | 11.0 | -3.4 | 54.6* | 2.7 | 34.9 | 1.8 | 6.0
Cc1cc(N2CCN(Cc3ccccc3)CC2)n2nc(C)c(-c3ccccc3)c2n1 | -2.8 | 5.9 | 2.2 | 46.9* | 3.4 | 15.1 | -1.4 | -20.9
CC(C)(C)n1nnnc1C(c1cccs1)N(Cc1ccc(Cl)cc1)CC1CCCO1 (stereo unspecified) | -0.5 | 13.6 | 1.7 | 60.4* | 4.7 | 16.0 | 0.5 | 6.2
O=C(/C=C/c1ccc(Br)cc1)N1CCN(c2cccc(C(F)(F)F)c2)CC1 | nt | 19.5 | 3.3 | 94.1* | nt | 80.9* | -1.1 | -11.6
O=C(CCS(=O)(=O)c1ccc(F)cc1)Nc1nc(-c2ccccn2)cs1 | 4.2 | 3.1 | -8.9 | -14.1 | -12.4 | nt | nt | nt
CC(=O)c1ccc(OCCCC(=O)Nc2cccc(-c3nn[nH]n3)c2)cc1 | -4.9 | 12.7 | -2.4 | 5.9 | 4.1 | nt | nt | nt
O=C(Nc1ccc2ccccc2c1)[C@@H]1C[C@H]1[C@@H](NP(=O)(c1ccccc1)c1ccccc1)c1ccccc1 | -6.3 | 3.5 | 6.0 | 59.2* | 11.2 | 11.3 | -0.8 | -12.9
COc1ccccc1N1CCN(C(=O)/C=C/c2ccccc2)CC1 | 5.6 | 3.1 | 1.4 | 84.0* | 14.4 | 59.2* | -0.9 | -12.1
O=C(/C=C/c1ccc([N+](=O)[O-])cc1)N1CCN(Cc2ccccc2)CC1 | 4.8 | -24.4 | -9.5 | 90.2* | -17.5 | 63.8* | 0.8 | -9.8
COc1ccc(OCC(=O)N2CCN(c3cccc(C(F)(F)F)c3)CC2)cc1 | 7.2 | 22.4 | 10.1 | 70.0* | 6.0 | 51.3* | -1.9 | -12.4
SMILES | APJ ag | CCR6 antagonist | CXCR6 block | EBI2 antag | APJ antagonist | EBI2 conf | EBI2 ag | bGal counter
COc1ccc(CNc2oc(COc3ccc(Cl)cc3)nc2C#N)cc1 | 0.7 | 22.3 | -2.9 | 42.1* | -13.1 | 28.8 | -0.2 | 1.0
C=CCn1c(SCC(=O)NNC(=O)Nc2ccc(C)cc2)nnc1-c1ccccc1 | 1.6 | -10.8 | -2.3 | 48.1* | 13.0 | 8.2 | -1.4 | -9.8
CCCN1C(=O)/C(=C\C=C2\N(CC)c3ccccc3C2(C)C)SC1=S | nt | 45.7 | 18.7 | 26.9 | nt | nt | nt | nt
COc1ccccc1CNc1nc(NC(C)C)nc2cc(-c3ccccc3)sc12 | nt | nt | 3.3 | 49.6* | nt | 50.3* | -1.6 | -8.3
CNC(=S)NNC(=O)CCn1nc(C)c(Br)c1C | -2.0 | -6.5 | -0.7 | -4.2 | 20.5 | nt | nt | nt
O=C(/C=C/c1ccc(F)cc1)NC(=S)N1CCN(Cc2ccccc2)CC1 | -0.4 | 14.9 | 10.9 | 34.5 | -2.8 | nt | nt | nt
CCc1ccc(NC(=O)N2CCC(c3ccccc3)C2)cc1 (stereo unspecified) | -6.1 | 16.7 | -0.4 | 82.5* | -1.5 | 63.0* | -0.1 | 5.8
CC(=O)c1ccc(NC(=O)C2CCCNC2=O)cc1 (stereo unspecified) | -1.1 | -13.7 | 34.1 | 55.2* | 2.3 | 7.6 | 0.8 | 7.3
COc1ccc(OCCN2CCN(S(=O)(=O)c3ccccc3C(F)(F)F)CC2)cc1 | -0.7 | 14.4 | -11.1 | 59.6* | -1.4 | 50.3* | 1.2 | -3.8
CC(C)(C)c1ccc(/C=N/Nc2nncn2N)cc1 | -1.0 | -12.3 | -0.4 | -3.8 | 0.7 | nt | nt | nt
COc1ccc(CN2C(=O)C(CC(=O)NCc3ccco3)CC(C(=O)N3CCOCC3)=C2C)cc1 (stereo unspecified) | nt | nt | 7.0 | 1.3 | nt | nt | nt | nt
Cc1ccc(-c2csc3nc(C)n(N)c(=O)c23)o1 | -2.8 | 16.0 | 2.9 | -6.7 | -17.1 | nt | nt | nt
CN(C)C(=O)c1cccc(-c2cnc3c(NC=O)cc(-c4ccccc4N(C)C)cn23)c1 | nt | nt | -11.1 | -3.5 | nt | nt | nt | nt
COc1cccc(Sc2nc(-c3ccccc3)ncc2S(C)(=O)=O)c1 | -1.4 | 12.6 | 4.6 | 14.4 | -4.3 | nt | nt | nt
CC(C)CCNc1nnnc2c1sc1nc(N3CCOCC3)c3c(c12)CC(C)(C)SC3 | -2.4 | 1.0 | 10.0 | 51.9* | 11.8 | 42.8 | -1.7 | -3.5
COc1cc(-c2nc3ccc(C)cn3c2NCc2ccccc2)ccc1SC1CCCCC1 | 0.3 | 34.8 | 15.0 | 72.1* | -23.6 | 55.0* | 1.9 | -0.6
COCCCN1C(=O)C(CC(=O)NCCc2ccccn2)CC(C(=O)N2CCCCCC2)=C1C (stereo unspecified) | nt | nt | 4.4 | -7.7 | nt | nt | nt | nt
C[C@H](CO)N1C[C@H](C)[C@@H](CN(C)S(C)(=O)=O)Oc2c(NC(=O)c3ccncc3)cccc2C1=O | -3.8 | 4.8 | 2.3 | 2.7 | -4.9 | nt | nt | nt
